Assay results from ChEMBL document CHEMBL1152267, “Peptides based on CcdB protein as novel inhibitors of bacterial topoisomerases” (Bioorg Med Chem Lett, 2008).
Active and inactive are the calls of the source. The calls are words filed in the database; no cut-off is given here.

Tests used:
[1] = test system: Escherichia coli; assay: Inhibition of Escherichia coli topoisomerase 4 assessed as DNA relaxation activity
In short: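 ATP-dependent relaxation assay. Topo IV at 5 nM with supercoiled DNA (400 ng) at 37 °C, with peptide titrated at fixed enzyme and DNA. Value is IC100, the minimum concentration completely inhibiting relaxation.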

[2] = test system: Escherichia coli; assay: Inhibition of Escherichia coli DNA-gyrase assessed as DNA supercoiling activity
In short: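 Peptide titrated into a fixed amount of enzyme and DNA. Gyrase at 3.4 nM with relaxed DNA substrate (500 ng), 37 °C for 1 h, which fully negatively supercoils the substrate without inhibitor. Value is IC100, the lowest peptide concentration giving complete inhibition of supercoiling.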

Row | SMILES | IC100 [1] | IC100 [2] | Activity [2] | Activity [1]
1 | CC[C@H](C)[C@H](NC(=O)[C@H](CCC(=O)O)NC(=O)[C@H](Cc1c[nH]c2ccccc12)NC(=O)[C@H](Cc1ccccc1)NC(=O)[C@H](CCSC)NC(=O)[C@H](CC(C)C)NC(=O)[C@H](CC(N)=O)NC(=O)[C@@H](NC(=O)[C@H](C)NC(=O)[C@H](CC(N)=O)NC(=O)[C@H](CCCCN)NC(=O)[C@@H](NC(=O)[C@H](CC(=O)O)NC(=O)[C@H](CC(N)=O)NC(=O)[C@H](CCC(=O)O)NC(=O)[C@H](CCCNC(=N)N)NC(=O)[C@H](Cc1cnc[nH]1)NC(=O)[C@H](CO)NC(=O)CCCCCNC(=O)[C@H](CC(C)C)NC(=O)[C@H](CCC(=O)O)NC(=O)[C@H](CCCNC(=N)N)NC(=O)[C@H](CO)NC(=O)[C@@H](NC(=O)[C@H](CCCCN)NC(=O)[C@H](CC(=O)O)NC(=O)[C@H](CO)NC(=O)[C@H](CC(C)C)NC(=O)[C@H](CC(C)C)NC(=O)[C@H](CCCNC(=N)N)NC(=O)CCCCCNC(=O)[C@H](CCCCN)NC(=O)[C@H](Cc1ccc(O)cc1)NC(=O)[C@@H](NC(=O)[C@H](Cc1ccc(O)cc1)NC(=O)[C@@H](NC(=O)[C@H](CCCCN)NC(=O)[C@H](Cc1ccccc1)NC(=O)[C@H](CCC(N)=O)NC(=O)[C@@H](N)CCSC)C(C)C)[C@@H](C)O)C(C)C)[C@@H](C)CC)[C@@H](C)CC)C(=O)O | 5 µM |  | inactive | 
2 | CC[C@H](C)[C@H](NC(=O)CNC(=O)[C@H](Cc1c[nH]c2ccccc12)NC(=O)[C@H](Cc1ccccc1)NC(=O)[C@H](CCSC)NC(=O)[C@H](CC(C)C)NC(=O)[C@H](CC(N)=O)NC(=O)[C@@H](NC(=O)[C@H](C)NC(=O)[C@H](CC(N)=O)NC(=O)[C@H](CCCCN)NC(=O)[C@@H](NC(=O)[C@H](CC(=O)O)NC(=O)[C@H](CC(N)=O)NC(=O)[C@H](CCC(=O)O)NC(=O)[C@H](CCCNC(=N)N)NC(=O)[C@H](Cc1cnc[nH]1)NC(=O)[C@@H](N)CO)[C@@H](C)CC)[C@@H](C)CC)C(=O)O | 15 µM | 60 µM |  | 
3 | CC[C@H](C)[C@H](NC(=O)CNC(=O)[C@H](Cc1c[nH]c2ccccc12)NC(=O)[C@H](Cc1ccccc1)NC(=O)[C@H](CCSC)NC(=O)[C@H](CC(C)C)NC(=O)[C@H](CC(N)=O)NC(=O)[C@@H](NC(=O)[C@H](C)NC(=O)[C@H](CC(N)=O)NC(=O)[C@H](CCCCN)NC(=O)[C@@H](NC(=O)[C@H](CC(=O)O)NC(=O)[C@H](CC(N)=O)NC(=O)[C@H](CCC(=O)O)NC(=O)[C@H](CCCNC(=N)N)NC(=O)[C@H](Cc1cnc[nH]1)NC(=O)[C@H](CO)NC(=O)[C@H](CC(C)C)NC(=O)[C@H](CC(=O)O)NC(=O)[C@H](C)NC(=O)[C@@H](NC(=O)[C@H](CCC(=O)O)NC(=O)[C@H](CCC(=O)O)NC(=O)CNC(=O)[C@@H](NC(=O)[C@@H](NC(=O)[C@H](CO)NC(=O)[C@@H](NC(=O)[C@@H]1CCCN1C(=O)[C@@H](NC(=O)[C@H](CO)NC(=O)[C@H](C)NC(=O)[C@@H](N)CCSC)C(C)C)C(C)C)C(C)C)[C@@H](C)CC)C(C)C)[C@@H](C)CC)[C@@H](C)CC)C(=O)O |  |  | inactive | inactive

Further lines, with some results ahead:

Row | IC100 [1] | IC100 [2] | SMILES | Activity [2] | Activity [1]
4 | 15 µM | 40 µM | CC[C@H](C)[C@H](NC(=O)CNC(=O)[C@H](Cc1c[nH]c2ccccc12)NC(=O)[C@H](Cc1ccccc1)NC(=O)[C@H](CCSC)NC(=O)[C@H](CC(C)C)NC(=O)[C@H](CC(N)=O)NC(=O)[C@@H](NC(=O)[C@H](C)NC(=O)[C@H](CC(N)=O)NC(=O)[C@H](CCCCN)NC(=O)[C@@H](NC(=O)[C@H](CC(=O)O)NC(=O)[C@H](CC(N)=O)NC(=O)[C@H](CCC(=O)O)NC(=O)[C@H](CCCNC(=N)N)NC(=O)[C@H](Cc1cnc[nH]1)NC(=O)[C@H](CO)NC(=O)CCCCCNC(=O)[C@H](CCCCN)NC(=O)[C@H](Cc1ccc(O)cc1)NC(=O)[C@@H](NC(=O)[C@H](Cc1ccc(O)cc1)NC(=O)[C@@H](NC(=O)[C@H](CCCCN)NC(=O)[C@H](Cc1ccccc1)NC(=O)[C@H](CCC(N)=O)NC(=O)[C@@H](N)CCSC)C(C)C)[C@@H](C)O)[C@@H](C)CC)[C@@H](C)CC)C(=O)O |  | 
5 | 5 µM | 10 µM | CC[C@H](C)[C@H](NC(=O)CNC(=O)[C@H](Cc1c[nH]c2ccccc12)NC(=O)[C@H](Cc1ccccc1)NC(=O)[C@H](CCSC)NC(=O)[C@H](CC(C)C)NC(=O)[C@H](CC(N)=O)NC(=O)[C@@H](NC(=O)[C@H](C)NC(=O)[C@H](CC(N)=O)NC(=O)[C@H](CCCCN)NC(=O)[C@@H](NC(=O)[C@H](CC(=O)O)NC(=O)[C@H](CC(N)=O)NC(=O)[C@H](CCC(=O)O)NC(=O)[C@H](CCCNC(=N)N)NC(=O)[C@H](Cc1cnc[nH]1)NC(=O)[C@H](CO)NC(=O)CCCCCNC(=O)[C@H](CC(C)C)NC(=O)[C@H](CCC(=O)O)NC(=O)[C@H](CCCNC(=N)N)NC(=O)[C@H](CO)NC(=O)[C@@H](NC(=O)[C@H](CCCCN)NC(=O)[C@H](CC(=O)O)NC(=O)[C@H](CO)NC(=O)[C@H](CC(C)C)NC(=O)[C@H](CC(C)C)NC(=O)[C@H](CCCNC(=N)N)NC(=O)CCCCCNC(=O)[C@H](CCCCN)NC(=O)[C@H](Cc1ccc(O)cc1)NC(=O)[C@@H](NC(=O)[C@H](Cc1ccc(O)cc1)NC(=O)[C@@H](NC(=O)[C@H](CCCCN)NC(=O)[C@H](Cc1ccccc1)NC(=O)[C@H](CCC(N)=O)NC(=O)[C@@H](N)CCSC)C(C)C)[C@@H](C)O)C(C)C)[C@@H](C)CC)[C@@H](C)CC)C(=O)O |  | 
